Experimental data: ChEMBL document CHEMBL4765302, “Design, synthesis and biological evaluation of novel histone deacetylase1/2 (HDAC1/2) and cyclin-dependent Kinase2 (CDK2) dual inhibitors against malignant cancer” (Eur J Med Chem, 2020)

Experiments:
A-375 [1] = assay: Induction of apoptosis in human A-375 cells assessed as necrotic cells at 2 uM incubated for 48 hrs by annexin V-FITC and PI staining based flow cytometry (reference value: 0.139 %); type: functional
A-375 [2] = assay: Induction of apoptosis in human A-375 cells assessed as late apoptotic cells at 2 uM incubated for 48 hrs by annexin V-FITC and PI staining based flow cytometry (reference value: 2.24 %); type: functional
HeLa [3] = assay: Antiproliferative activity against human HeLa cells assessed as reduction in cell growth incubated for 72 hrs by CCK-8 assay; type: functional, cell-based
Summary of the method: (§1)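 IC50 by CCK-8 assay across five solid-tumour lines (HCT116, HepG2, H460, HeLa, A375). Run only for compounds chosen after the single-concentration screen, with CS055 and roscovitine as references.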

HCT-116 [4] = assay: Induction of apoptosis in human HCT-116 cells assessed as necrotic cells at 2 uM incubated for 48 hrs by annexin V-FITC and PI staining based flow cytometry (reference value: 0.124 %); type: functional
NCI-H460 [5] = assay: Induction of apoptosis in human NCI-H460 cells assessed as late apoptotic cells at 2 uM incubated for 48 hrs by annexin V-FITC and PI staining based flow cytometry (reference value: 6.11 %); type: functional
HCT-116 [6] = assay: Antiproliferative activity against human HCT-116 cells assessed as reduction in cell growth at 8 uM incubated for 72 hrs by CCK-8 assay relative to control; type: functional
HCT-116 [7] = assay: Induction of apoptosis in human HCT-116 cells assessed as viable cells at 2 uM incubated for 48 hrs by annexin V-FITC and PI staining based flow cytometry (reference value: 93.9 %); type: functional; conditions: read-out: Activity
HepG2 [8] = assay: Antiproliferative activity against human HepG2 cells assessed as reduction in cell growth at 8 uM incubated for 72 hrs by CCK-8 assay relative to control; type: functional
NCI-H460 [9] = assay: Antiproliferative activity against human NCI-H460 cells assessed as reduction in cell growth incubated for 72 hrs by CCK-8 assay; type: functional, cell-based; conditions: NCI-H460, 72 h; summary of the method: as §1
NCI-H460 [10] = assay: Induction of apoptosis in human NCI-H460 cells assessed as early apoptotic cells at 2 uM incubated for 48 hrs by annexin V-FITC and PI staining based flow cytometry (reference value: 2.88 %); type: functional
HCT-116 [11] = assay: Induction of apoptosis in human HCT-116 cells assessed as early apoptotic cells at 2 uM incubated for 48 hrs by annexin V-FITC and PI staining based flow cytometry (reference value: 4.14 %); type: functional
A-375 [12] = assay: Induction of apoptosis in human A-375 cells assessed as early apoptotic cells at 2 uM incubated for 48 hrs by annexin V-FITC and PI staining based flow cytometry (reference value: 1.34 %); type: functional
HepG2 [13] = assay: Antiproliferative activity against human HepG2 cells assessed as reduction in cell growth incubated for 72 hrs by CCK-8 assay; type: functional, cell-based; conditions: HepG2, 72 h; summary of the method: as §1
HCT-116 [14] = assay: Antiproliferative activity against human HCT-116 cells assessed as reduction in cell growth incubated for 72 hrs by CCK-8 assay; type: functional, cell-based; conditions: HCT-116, 72 h; summary of the method: as §1
HCT-116 [15] = assay: Antiproliferative activity against human HCT-116 cells assessed as reduction in cell growth at 2 uM incubated for 72 hrs by CCK-8 assay relative to control; type: functional
HeLa [16] = assay: Induction of apoptosis in human HeLa cells assessed as early apoptotic cells at 2 uM incubated for 48 hrs by annexin V-FITC and PI staining based flow cytometry (reference value: 0.528 %); type: functional
NCI-H460 [17] = assay: Antiproliferative activity against human H460 cells assessed as reduction in cell growth at 8 uM incubated for 72 hrs by CCK-8 assay relative to control; type: functional
HCT-116 [18] = assay: Induction of apoptosis in human HCT-116 cells assessed as late apoptotic cells at 2 uM incubated for 48 hrs by annexin V-FITC and PI staining based flow cytometry (reference value: 1.88 %); type: functional
NCI-H460 [19] = assay: Induction of apoptosis in human NCI-H460 cells assessed as viable cells at 2 uM incubated for 48 hrs by annexin V-FITC and PI staining based flow cytometry (reference value: 90.4 %); type: functional; conditions: read-out: Activity
HeLa [20] = assay: Induction of apoptosis in human HeLa cells assessed as viable cells at 2 uM incubated for 48 hrs by annexin V-FITC and PI staining based flow cytometry (reference value: 98.5 %); type: functional; conditions: read-out: Activity
NCI-H460 [21] = assay: Induction of apoptosis in human NCI-H460 cells assessed as necrotic cells at 2 uM incubated for 48 hrs by annexin V-FITC and PI staining based flow cytometry (reference value: 0.632 %); type: functional
A-375 [22] = assay: Induction of apoptosis in human A-375 cells assessed as viable cells at 2 uM incubated for 48 hrs by annexin V-FITC and PI staining based flow cytometry (reference value: 96.3 %); type: functional; conditions: read-out: Activity
HeLa [23] = assay: Induction of apoptosis in human HeLa cells assessed as late apoptotic cells at 2 uM incubated for 48 hrs by annexin V-FITC and PI staining based flow cytometry (reference value: 0.870 %); type: functional
A-375 [24] = assay: Antiproliferative activity against human A-375 cells assessed as reduction in cell growth incubated for 72 hrs by CCK-8 assay; type: functional, cell-based; conditions: A-375, 72 h; summary of the method: as §1
NCI-H460 [25] = assay: Antiproliferative activity against human H460 cells assessed as reduction in cell growth at 2 uM incubated for 72 hrs by CCK-8 assay relative to control; type: functional
HepG2 [26] = assay: Antiproliferative activity against human HepG2 cells assessed as reduction in cell growth at 2 uM incubated for 72 hrs by CCK-8 assay relative to control; type: functional
HeLa [27] = assay: Induction of apoptosis in human HeLa cells assessed as necrotic cells at 2 uM incubated for 48 hrs by annexin V-FITC and PI staining based flow cytometry (reference value: 0.124 %); type: functional
Histone deacetylase 2 = Histone deacetylase 2 (Homo sapiens, UniProt Q92769); assay: Inhibition of recombinant human HDAC2 using FLUOR-DE-LYS-Green as substrate incubated for 10 mins followed by substrate addition and measured after 30 mins by fluorescence based assay
Summary of the method: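 IC50 values reported as means of at least two separate determinations, expressed as mean ±SD.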

Histone deacetylase 2, sequence (Q92769 whole entry): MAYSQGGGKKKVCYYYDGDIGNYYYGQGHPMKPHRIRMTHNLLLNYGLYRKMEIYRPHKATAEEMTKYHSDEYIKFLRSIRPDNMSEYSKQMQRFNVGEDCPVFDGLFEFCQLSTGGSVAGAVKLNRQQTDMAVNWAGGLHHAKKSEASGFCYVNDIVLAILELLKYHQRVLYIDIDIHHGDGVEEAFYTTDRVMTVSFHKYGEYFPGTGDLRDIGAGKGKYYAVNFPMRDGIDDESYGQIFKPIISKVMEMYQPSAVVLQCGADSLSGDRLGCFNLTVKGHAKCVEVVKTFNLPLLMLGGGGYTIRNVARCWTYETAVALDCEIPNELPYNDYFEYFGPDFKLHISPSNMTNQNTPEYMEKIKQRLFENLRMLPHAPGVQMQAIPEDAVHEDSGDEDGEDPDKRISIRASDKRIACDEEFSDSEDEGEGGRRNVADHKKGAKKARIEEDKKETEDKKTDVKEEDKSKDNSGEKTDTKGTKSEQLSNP

Compound	Activity (A-375 [1]) [%]	Activity (A-375 [2]) [%]	IC50 (HeLa [3]) [µM]	Activity (HCT-116 [4]) [%]	Activity (NCI-H460 [5]) [%]	inhibition at 8 µM (HCT-116 [6]) [%]	viability at 2 µM (HCT-116 [7]) [%]	inhibition at 8 µM (HepG2 [8]) [%]	IC50 (NCI-H460 [9]) [µM]	Activity (NCI-H460 [10]) [%]	Activity (HCT-116 [11]) [%]	Activity (A-375 [12]) [%]	IC50 (HepG2 [13]) [µM]	IC50 (HCT-116 [14]) [µM]	inhibition at 2 µM (HCT-116 [15]) [%]	Activity (HeLa [16]) [%]	inhibition at 8 µM (NCI-H460 [17]) [%]	Activity (HCT-116 [18]) [%]	viability at 2 µM (NCI-H460 [19]) [%]	viability at 2 µM (HeLa [20]) [%]	also measured
CC[C@H](CO)Nc1nc(NCc2ccccc2)c2ncn(C(C)C)c2n1 [SELICICLIB]	0.189	42.3	11.2	0.24	36	29.1	11.6	22.1	11.9	14	83.9	7.03	8.53	6.76	23.5	4.04	15.6	4.24	47	88.4	Activity (NCI-H460 [21]): 3.09%; viability at 2 µM (A-375 [22]): 50.5%; Activity (HeLa [23]): 7.16%; IC50 (A-375 [24]): 11.8 µM; inhibition at 2 µM (NCI-H460 [25]): 7.73%; inhibition at 2 µM (HepG2 [26]): 12%; Activity (HeLa [27]): 0.424%
Nc1ccc(F)cc1NC(=O)c1ccc(CNC(=O)/C=C/c2cccnc2)cc1	1.73	49.5	11	0.985	15.1	73.4	41.3	40.6	13.3	14.7	54.6	14.2	11.7	1.49	65.7	0.555	38.2	3.12	69.6	98.3	Activity (NCI-H460 [21]): 0.543%; viability at 2 µM (A-375 [22]): 34.5%; Activity (HeLa [23]): 1.04%; IC50 (A-375 [24]): 6.72 µM; inhibition at 2 µM (NCI-H460 [25]): 1.73%; inhibition at 2 µM (HepG2 [26]): 8.36%; IC50 (Histone deacetylase 2): 0.0665 µM; Activity (HeLa [27]): 0.103%
